Data taken from PMC7571300 (ACS Pharmacology & Translational Science, 2020).
Where two headings read alike, the source gives them in different places.

Assays:
EV-A71 3C^pro [1] = target: T1, EV-A71 3C^pro (Enterovirus A71, UniProt B9VUU3); test: FRET-based enzymatic assay; format: biochemical
EV-D68 3C^pro [2] = target: T2, EV-D68 3C^pro (Enterovirus D68, UniProt A0A097BW19); test: Thermal shift binding assay; details: for Tm change, EV-D68 3C^pro: 4 mM DTT, 40 μM compound (shikonin 10 μM), 3 μM protease
T2 sequence (A0A097BW19 1550-1732): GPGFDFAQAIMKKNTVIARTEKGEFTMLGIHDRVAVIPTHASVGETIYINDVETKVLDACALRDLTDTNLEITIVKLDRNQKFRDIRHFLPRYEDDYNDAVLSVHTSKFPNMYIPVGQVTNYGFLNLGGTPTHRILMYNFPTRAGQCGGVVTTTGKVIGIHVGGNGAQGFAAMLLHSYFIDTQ
Method in brief: (§1)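 3Cpro (EV-A71/7D3 or EV-D68 US/KY/14–18953; codon-optimised, pET28b(+), BL21(DE3), 0.5 mM IPTG at 18 °C for 24 h, Ni-NTA purified) was used at 3 μM. Buffer was 50 mM Tris pH 7.0, 150 mM NaCl, 1 mM EDTA, 10% glycerol, with or without 4 mM DTT. Protease was preincubated with test compound or DMSO (30 °C, 30 min), then SYPRO orange (1×) added and a 20–90 °C ramp (0.05 °C/s) run. Tm came from a Boltzmann fit.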

EV-D68 2A^pro [3] = target: T3, EV-D68 2A^pro (Enterovirus D68, UniProt A0A097BW19); test: FRET-based enzymatic assay; format: biochemical
T3 sequence (A0A097BW19 863-1009): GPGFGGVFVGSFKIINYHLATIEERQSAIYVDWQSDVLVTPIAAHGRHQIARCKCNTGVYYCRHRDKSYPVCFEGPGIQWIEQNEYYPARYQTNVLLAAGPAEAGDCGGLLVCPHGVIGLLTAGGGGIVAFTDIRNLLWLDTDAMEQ

EV-A71 2A^pro [4] = target: T4, EV-A71 2A^pro (Enterovirus A71, UniProt B9VUU3); test: FRET-based enzymatic assay; format: biochemical
T4 sequence (B9VUU3 863-1012): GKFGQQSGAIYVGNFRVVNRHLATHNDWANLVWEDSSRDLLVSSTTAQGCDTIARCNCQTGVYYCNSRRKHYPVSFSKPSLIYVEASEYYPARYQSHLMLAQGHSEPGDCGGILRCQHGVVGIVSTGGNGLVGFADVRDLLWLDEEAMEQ

SARS-CoV-2 PL^pro = SARS-CoV-2 PL^pro (Severe acute respiratory syndrome coronavirus 2, UniProt P0DTD1); test: Thermal shift binding assay; details: 4 mM DTT; 40 μM compound (shikonin 10 μM); 3 μM protease
Method in brief: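 SARS-CoV-2 PLpro (ORF1ab 1564–1876, strain WIV04) was expressed from pET28b(+) in BL21(DE3) (0.5 mM IPTG, 18 °C, 24 h), Ni-NTA purified and eluted with 300 mM imidazole. Protein (3 μM) in 50 mM HEPES pH 7.5, 0.01% Triton X-100, with or without 4 mM DTT, sat with test compound or DMSO for 30 min at 30 °C. SYPRO orange (1×) was added and a 20–90 °C ramp at 0.05 °C/s applied. Tm was from a Boltzmann fit.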

EV-D68 3C^pro [5] = target: T2, EV-D68 3C^pro; test: biochemical
SARS-CoV-2 M^pro [6] = target: T5, SARS-CoV-2 M^pro (Severe acute respiratory syndrome coronavirus 2, UniProt P0DTD1); format: binding
EV-D68 2A^pro [7] = target: T3, EV-D68 2A^pro; test: Thermal shift binding assay; details: 4 mM DTT; 40 μM compound (shikonin 10 μM); 3 μM protease
Method in brief: (§2)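 Codon-optimised 2Apro was expressed in E. coli from pET28b(+), from EV-A71/7D3 or EV-D68 US/KY/14–18953. Protease (3 μM) in 50 mM Tris pH 7.0, 150 mM NaCl, 10% glycerol, with or without 4 mM DTT, was preincubated with test compound or DMSO at 30 °C for 30 min. SYPRO orange (1×) was then added and fluorescence followed over 20–90 °C at 0.05 °C/s. Tm was taken as the transition mid log (Boltzmann model).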

in vitro = details: human, CC50 (EV-A71 CPE assay conditions), RD cells, no virus, 37 °C, no MgCl2
EV-A71 2A^pro [8] = target: T4, EV-A71 2A^pro; test: Thermal shift binding assay; details: 4 mM DTT; 40 μM compound (shikonin 10 μM); 3 μM protease
Method in brief: as §2

SARS-CoV-2 = details: at 10 μM; cited from earlier work
SARS-CoV-2 M^pro [9] = target: T5, SARS-CoV-2 M^pro; test: Thermal shift binding assay; details: for Tm change, SARS-CoV-2 M^pro: 4 mM DTT, 40 μM compound (shikonin 10 μM), 3 μM protease
EV-A71 3C^pro [10] = target: T1, EV-A71 3C^pro; test: Thermal shift binding assay; details: 4 mM DTT; 40 μM compound (shikonin 10 μM); 3 μM protease
Method in brief: as §1

[11] = EV-A71 3C^pro IC50, with 4 mM DTT
[12] = EV-D68 2A^pro IC50, with 4 mM DTT
[13] = EV-A71 2A^pro IC50, with 4 mM DTT
[14] = EV-D68 3C^pro IC50, with 4 mM DTT

| SMILES | IC50 (EV-A71 3C^pro [1]; EV-A71 3C^pro IC50, no DTT) [µM] | IC50 (EV-A71 3C^pro [1]; [11]) [µM] | Tm change, EV-D68 3C^pro (EV-D68 3C^pro [2]) | IC50 (EV-D68 2A^pro [3]; EV-D68 2A^pro IC50, no DTT) [µM] | IC50 (EV-D68 2A^pro [3]; [12]) [µM] | IC50 (EV-A71 2A^pro [4]; EV-A71 2A^pro IC50, no DTT) [µM] | IC50 (EV-A71 2A^pro [4]; [13]) [µM] | Tm change, SARS-CoV-2 PL^pro (SARS-CoV-2 PL^pro) | IC50 (EV-D68 3C^pro [5]; EV-D68 3C^pro IC50, no DTT) [µM] | IC50 (EV-D68 3C^pro [5]; [14]) [µM] | Ligand binding to M^pro dimer (SARS-CoV-2 M^pro [6]; with 4 mM DTT, 10-40 μM drug) | Ligands bound per M^pro dimer (SARS-CoV-2 M^pro [6]; without DTT, 10-40 μM drug) | Tm change, EV-D68 2A^pro (EV-D68 2A^pro [7]) | CC50 (in vitro) [µM] | Tm change, EV-A71 2A^pro (EV-A71 2A^pro [8]) | Reduction of viral replication, viral titer reduction assay (SARS-CoV-2) | Tm change, SARS-CoV-2 M^pro (SARS-CoV-2 M^pro [9]) | Tm change, EV-A71 3C^pro (EV-A71 3C^pro [10]) | other results |
| --- | --- | --- | --- | --- | --- | --- | --- | --- | --- | --- | --- | --- | --- | --- | --- | --- | --- | --- | --- |
| CCN(CC)C(=S)SSC(=S)N(CC)CC [disulfiram] | 1 ± 0.6 | > 60 | no Tm change | 3.5 ± 0.5 | > 60 | 11.8 ± 2.1 | > 60 | no Tm change | 0.6 ± 0.1 | > 60 | completely disrupted | up to three | no Tm change | 8.3 | no Tm change | ~30% | no Tm change | no Tm change | – |
| CCC[C@H](NC(=O)[C@@H]1[C@H]2CCC[C@H]2CN1C(=O)[C@@H](NC(=O)[C@@H](NC(=O)c1cnccn1)C1CCCCC1)C(C)(C)C)C(=O)C(=O)NC1CC1 [telaprevir] | – | – | – | 0.1 | – | 1.8 ± 0.9 | 1.3 | – | – | – | – | – | increased the Tm | – | increased the Tm | – | – | – | – |
| CC(C)=CC[C@@H](O)C1=CC(=O)c2c(O)ccc(O)c2C1=O [shikonin] | 0.5 ± 0.2 | > 60 | no Tm change | 37 ± 14.2 | > 60 | 36 ± 20.5 | > 60 | no Tm change | 1.2 ± 0.7 | > 60 | completely disrupted | up to four ligands per dimer | no Tm change | 0.8 | no Tm change | – | no Tm change | no Tm change | – |
| CCCCCCNC(=O)n1cc(F)c(=O)[nH]c1=O [carmofur] | 0.4 ± 0.2 | > 60 | no Tm change | 6.4 ± 1.3 | > 60 | 12.9 ± 4.5 | > 60 | no Tm change | 0.3 | > 60 | moderate binding | up to three ligands per dimer | no Tm change | 47.2 | no Tm change | no significant antiviral effect | no Tm change | no Tm change | Tm increase, EV-D68 3C^pro (EV-D68 3C^pro [2]; absence of DTT, 40 μM compound): 0.87 °C; Tm increase, SARS-CoV-2 M^pro (SARS-CoV-2 M^pro [9]; absence of DTT, 40 μM compound): 4.76 °C |
| O=c1sn(-c2cccc3ccccc23)c(=O)n1Cc1ccccc1 [tideglusib] | 1.2 ± 0.1 | > 60 | no Tm change | 1.3 ± 0.7 | > 60 | 3.4 ± 2.9 | > 60 | no Tm change | 0.6 ± 0.3 | > 60 | did not bind | did not bind | no Tm change | 16.6 | no Tm change | no significant antiviral effect | no Tm change | no Tm change | – |
| O=c1c2ccccc2[se]n1-c1ccccc1 [ebselen] | 1.2 ± 0.7 | > 60 | no Tm change | 3.6 ± 1 | > 60 | 5.9 ± 1.1 | > 60 | no Tm change | 0.1 | > 60 | – | – | no Tm change | 17 | no Tm change | – | no Tm change | no Tm change | Ligand binding to M^pro dimer (SARS-CoV-2 M^pro [6]): completely disrupted; Ligands bound per M^pro dimer (SARS-CoV-2 M^pro [6]): four |
